Experimental data reported in ChEMBL document CHEMBL3272018, “Synthesis of aziridinylallylaminophosphine oxides and sulfides as potential adjuvant cancer chemotherapeutic agents” (J Med Chem, 1976).
Active and inactive are the calls of the source. The rule behind the calls is not given here.

Key:
W256 [1] = assay: Antitumor activity against rat Walker 256 cells intramuscularly allografted in rat assessed as survival rate at 0.4 mg/kg, qd administered for 5 days; format: functional, organism-based; design: dose 0.4 mg/kg
Summary of the method: (§1)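 Rats bearing Walker 256 carcinoma as a solid tumor; lines 1-8 use a cytoxan-resistant Walker 256 subline. Dosed once daily for 5 days. Treated (T) and untreated control (C) groups are compared, and the response is given as T/C percentage, reflecting increase in survival time. Host weight change is the average weight change of the test group minus that of the controls, in grams.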

L1210 [2] = assay: In vivo antitumor activity against mouse L1210 cells in prognostic scoring system assessed as survival rate at 2.5 mg/kg, qd administered for 15 days; format: functional, organism-based; design: dose 2.5 mg/kg
Summary of the method: (§2)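 L1210 leukaemia in mice, run as an ascites tumour system. Injections were once daily for 9 or 15 days, or as a single dose. Response is the increase in survival time, given as T/C %, treated over untreated controls; a larger value means more activity. Weight change is the treated-group mean minus the control-group mean, in grams.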

Rattus norvegicus [3] = assay: Toxicity in rat allografted with rat Walker 256 cells intramuscularly assessed as change in body weight at 0.4 mg/kg, qd administered for 5 days; format: organism-based; design: dose 0.4 mg/kg, route intramuscular; details: in vivo, im, 120 h
Summary of the method: (§3)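 Walker 256 carcinoma solid-tumour system in rats (parent line, or the line resistant to cytoxan). Dosing was one injection per day for 5 days. Toxicity was taken as the average net body-weight change of the treated group minus the average net weight change of the untreated tumour-bearing controls, in grams.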

W256 [4] = assay: Antitumor activity against rat Walker 256 cells intramuscularly allografted in rat assessed as tumor growth inhibition at 0.4 mg/kg, qd administered for 5 days relative to control; format: functional; details: W256, im, 120 h, route intramuscular, read-out: TGI
Summary of the method: (§4)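 Dosed once daily for 5 days. Response is tumor progression in treated (T) versus untreated control (C) animals, expressed as T/C percentage. Host weight change is reported as the average net weight change of the test group minus that of the controls, in grams.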

[5] = Toxicity in rat allografted with rat Walker 256 cells intramuscularly; format: organism-based
W256 [6] = assay: Antitumor activity against rat Walker 256 cells intramuscularly allografted in rat assessed as tumor growth inhibition; format: functional; details: W256, im; summary of the method: as §4
[7] = Therapeutic index, ratio of LD50 for rat allografted with rat Walker 256 cells to ED10 for antitumor activity against rat Walker 256 cells intramuscularly allografted in rat; format: cell-based; details: read-out: TI
Summary of the method: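 Therapeutic index is LD50/ED10 in the Walker 256 solid tumour system. ED10 is the dose giving a 10% tumour weight reduction, with values extrapolated from dose-response data.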

Musca domestica [8] = assay: Toxicity in male house fly assessed as lowest dose required to cause complete sterility administered in sugar; format: organism-based; details: in vivo, po
Musca domestica [9] = assay: Toxicity in male house fly assessed as lowest dose required to cause complete sterility administered in food; format: organism-based; details: in vivo, po
W256 [10] = assay: Antitumor activity against rat Walker 256 cells intramuscularly allografted in rat assessed as survival rate at 12 mg/kg, qd administered for 5 days; format: functional, organism-based; design: dose 12 mg/kg; summary of the method: as §1
W256 [11] = assay: Antitumor activity against cytoxan-resistant rat Walker 256 cells intramuscularly allografted in rat assessed as survival rate at 25 mg/kg, qd administered for 5 days; format: functional, organism-based; design: dose 25 mg/kg; summary of the method: as §1
W256 [12] = assay: Antitumor activity against cytoxan-resistant rat Walker 256 cells intramuscularly allografted in rat assessed as survival rate at 12 mg/kg, qd administered for 5 days; format: functional, organism-based; design: dose 12 mg/kg; summary of the method: as §1
W256 [13] = assay: Antitumor activity against cytoxan-resistant rat Walker 256 cells intramuscularly allografted in rat assessed as survival rate at 6 mg/kg, qd administered for 5 days; format: functional, organism-based; design: dose 6 mg/kg; summary of the method: as §1
W256 [14] = assay: Antitumor activity against cytoxan-resistant rat Walker 256 cells intramuscularly allografted in rat assessed as survival rate at 3 mg/kg, qd administered for 5 days; format: functional, organism-based; design: dose 3 mg/kg; summary of the method: as §1
L1210 [15] = assay: In vivo antitumor activity against mouse L1210 cells in prognostic scoring system assessed as survival rate at 11 mg/kg, qd administered for 15 days; format: functional, organism-based; design: dose 11 mg/kg; summary of the method: as §2
L1210 [16] = assay: In vivo antitumor activity against mouse L1210 cells in prognostic scoring system assessed as survival rate at 7 mg/kg, qd administered for 15 days; format: functional, organism-based; design: dose 7 mg/kg; summary of the method: as §2
L1210 [17] = assay: In vivo antitumor activity against mouse L1210 cells in prognostic scoring system assessed as survival rate at 5 mg/kg, qd administered for 15 days; format: functional, organism-based; design: dose 5 mg/kg; summary of the method: as §2
Rattus norvegicus [18] = assay: Toxicity in rat allografted with rat Walker 256 cells intramuscularly assessed as change in body weight at 12 mg/kg, qd administered for 5 days; format: organism-based; design: dose 12 mg/kg, route intramuscular; details: in vivo, im, 120 h; summary of the method: as §3
Rattus norvegicus [19] = assay: Toxicity in rat allografted with cytoxan-resistant rat Walker 256 cells intramuscularly assessed as change in body weight at 25 mg/kg, qd administered for 5 days; format: organism-based; design: dose 25 mg/kg, route intramuscular; details: in vivo, im, 120 h; summary of the method: as §3
Rattus norvegicus [20] = assay: Toxicity in rat allografted with cytoxan-resistant rat Walker 256 cells intramuscularly assessed as change in body weight at 12 mg/kg, qd administered for 5 days; format: organism-based; design: dose 12 mg/kg, route intramuscular; details: in vivo, im, 120 h; summary of the method: as §3
Rattus norvegicus [21] = assay: Toxicity in rat allografted with cytoxan-resistant rat Walker 256 cells intramuscularly assessed as change in body weight at 6 mg/kg, qd administered for 5 days; format: organism-based; design: dose 6 mg/kg, route intramuscular; details: in vivo, im, 120 h; summary of the method: as §3
Rattus norvegicus [22] = assay: Toxicity in rat allografted with cytoxan-resistant rat Walker 256 cells intramuscularly assessed as change in body weight at 3 mg/kg, qd administered for 5 days; format: organism-based; design: dose 3 mg/kg, route intramuscular; details: in vivo, im, 120 h; summary of the method: as §3
L1210 [23] = assay: In vivo antitumor activity against mouse L1210 cells in prognostic scoring system assessed as survival rate at 3 mg/kg, qd administered for 15 days; format: functional, organism-based; design: dose 3 mg/kg; summary of the method: as §2
W256 [24] = assay: Antitumor activity against rat Walker 256 cells intramuscularly allografted in rat assessed as tumor growth inhibition at 12 mg/kg, qd administered for 5 days relative to control; format: functional; details: W256, im, 120 h, route intramuscular, read-out: TGI
Summary of the method: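 Walker 256 carcinoma grown as a solid tumour in rats, with one injection daily for 5 days. Response is given as T/C %, the treated-group measure over the untreated-control tumour measure; a smaller value means more activity. Host toxicity is the mean net weight change of treated minus control animals, in grams.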

W256 [25] = assay: Antitumor activity against cytoxan-resistant rat Walker 256 cells intramuscularly allografted in rat assessed as tumor growth inhibition at 25 mg/kg, qd administered for 5 days relative to control; format: functional; details: W256, im, 120 h, route intramuscular, read-out: TGI; summary of the method: as §4
W256 [26] = assay: Antitumor activity against cytoxan-resistant rat Walker 256 cells intramuscularly allografted in rat assessed as tumor growth inhibition at 12 mg/kg, qd administered for 5 days relative to control; format: functional; details: W256, im, 120 h, route intramuscular, read-out: TGI; summary of the method: as §4
W256 [27] = assay: Antitumor activity against cytoxan-resistant rat Walker 256 cells intramuscularly allografted in rat assessed as tumor growth inhibition at 6 mg/kg, qd administered for 5 days relative to control; format: functional; details: W256, im, 120 h, route intramuscular, read-out: TGI; summary of the method: as §4
W256 [28] = assay: Antitumor activity against cytoxan-resistant rat Walker 256 cells intramuscularly allografted in rat assessed as tumor growth inhibition at 3 mg/kg, qd administered for 5 days relative to control; format: functional; details: W256, im, 120 h, route intramuscular, read-out: TGI; summary of the method: as §4
L1210 [29] = assay: In vivo antitumor activity against mouse L1210 cells in prognostic scoring system […] at 5 mg/kg, qd administered for 15 days relative to control; format: functional; details: L1210, 360 h, read-out: TGI

With `C=CCN(CC=C)P(=S)(N1CC1)N1CC1C` (centres undefined) the Activity (W256 [1]) was “Active”, the Activity (L1210 [2]) was “Active” and the Activity (Rattus norvegicus [3]) was -4 g. For the same molecule, the inhibition in vivo at 0.4 mg/kg (W256 [4]) was 77%, the LD50 [5] was 4 mg/kg and the ED10 (W256 [6]) was 0.4 mg/kg. It also gave a selectivity ratio [7] of 10, an Activity (Musca domestica [8]) of 0.5% and an Activity (Musca domestica [9]) of 0.25%.

For `C=CCN(CC=C)P(=O)(N(CC=C)CC=C)N1CC1`, the Activity (W256 [10]) was “Active”, the Activity (W256 [11]) was “Active” and the Activity (W256 [12]) was “Active”. For the same molecule, the Activity (W256 [13]) was “Active”, the Activity (W256 [14]) was “Active” and the Activity (L1210 [15]) was “Active”. For the same molecule, the Activity (L1210 [16]) was “Active”, the Activity (L1210 [17]) was “Active” and the Activity (Rattus norvegicus [18]) was -1 g. It also gave an Activity (Rattus norvegicus [19]) of -28 g, an Activity (Rattus norvegicus [20]) of -4 g and an Activity (Rattus norvegicus [21]) of -7 g. The Activity (Rattus norvegicus [22]) was -1 g, the Activity (L1210 [23]) was “Active” and the inhibition in vivo at 12 mg/kg (W256 [24]) was 0%. For the same molecule, the inhibition in vivo at 25 mg/kg (W256 [25]) was 52%, the inhibition in vivo at 12 mg/kg (W256 [26]) was 66% and the inhibition in vivo at 6 mg/kg (W256 [27]) was 70%. It also gave an inhibition in vivo at 3 mg/kg (W256 [28]) of 84%, an inhibition in vivo at 5 mg/kg (L1210 [29]) of 155% and an LD50 [5] of 75 mg/kg. The ED10 (W256 [6]) was 2.5 mg/kg and the selectivity ratio [7] was 30.

With `C=CCN(C1=CCCCC1)P(=O)(N1CC1)N1CC1` the Activity (Musca domestica [8]) was 1% and the Activity (Musca domestica [9]) was 1%.
